# Data as given in PubChem BioAssay.
# Active and inactive are the calls of the source.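 How the source made its calls, unless noted: active means viability loss from added drug above about 55%, and viability with drug at most 40%, in both replicates (limit read from the data, passing the limit was not always enough); inconclusive means both conditions met in only one replicate; inactive means neither replicate meets both conditions.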
# Tests used:
# [1] = Her2 expression decrease, cell viability multiplex – SKBR3 breast tumor cells, AlphaScreen, ATP viability, primary screen (AID 461;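 active means Her2 level under about 52% in both replicate screens, with viability over 70% of control, limit read from the data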;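 on Her2 level: lower value means less Her2 protein in the cells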;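 on viability: percent of carrier control wells set as 100% viability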); conditions: SKBR3 Her2 protein level, 18-24 h, measured here: SKBR3 viability, ATP luminescence, at 10 µM
# [2] = molecular target: Receptor tyrosine-protein kinase erbB-2 (Homo sapiens) (UniProt P04626); assay: as above; conditions: 18-24 h, at 10 µM, stronger effect = lower value
# [3] = reduced viability of SK-BR-3 breast cancer cells – cell-based, 24 h, human, pilot screen (AID 572;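 active means viability at or below 10% of carrier control in both of two separate runs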;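 further: compound exposure lasted between 18 and 24 h rather than exactly 24 h; 100% = carrier-treated control wells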); conditions: SK-BR-3 viability, CellTiter-Glo luminescence, at 10 µM, stronger effect = lower value
# [4] = HUVEC growth inhibition – cell-based, human, primary screen (AID 575;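 active means viability at or below 30% in both replicate assays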;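 further: 100% = median of untreated cell wells with 0.1% DMSO on each plate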); conditions: HUVEC proliferation, CellTiter-Glo luminescence, 72 h; at 10 µM; stronger effect = lower value
# Summary of the method: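 System – primary HUVEC, no more than 12 passages · Medium – Low-serum (2% FBS) EBM, supplemented · Times – 72 h exposure, 37 °C, 5% CO2, 30 min RT equilibration · Measured by – luminescent ATP assay · Read-out – % viability relative to median vehicle-well signal on each plate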
# [5] = H69AR cell proliferation blockers – human, duplicate replicates, primary screen (AID 580;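 active means viability at or under a set limit in both replicates, limit being median viability minus 3 SD, cut at about 48% in these data, passing the limit was not always enough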;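 further: 100% = mean luminescence of untreated wells and 0% = no signal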); conditions: H69AR lung tumor cells viability, ATP luminescence, 72 h; at 10 µM; stronger effect = lower value
# [6] = MRP1 drug-resistance reversers in H69AR cells – cell-based, doxorubicin co-treatment, pilot screen (AID 601); conditions: CellTiter-Glo, 72 h, at 10 µM; for differential viability (reversal): stronger effect = higher value
# [7] = yeast transport mutant growth inhibition pilot in 384-well plates, post-Golgi transport modulator project (AID 636; in the data active means inhibition above about 31%); conditions: absorbance 615 nm, about 18 h, stronger effect = higher value
# [8] = growth suppression of yeast trafficking mutant, preliminary HTS, modulators of trafficking downstream of Golgi apparatus project, 1536-format plate, OD 615 nm (AID 637; in the data active means inhibition above about 30%); conditions: yeast transport mutant growth, absorbance 615 nm, 18 h; stronger effect = higher value
# [9] = H69AR cells + 2 uM doxorubicin, measured here: viability with 2 uM doxorubicin, stronger effect = lower value
# [10] = H69AR cells, compound alone cytotoxicity
# Receptor tyrosine-protein kinase erbB-2 (Homo sapiens), sequence (P04626 whole entry, looked up): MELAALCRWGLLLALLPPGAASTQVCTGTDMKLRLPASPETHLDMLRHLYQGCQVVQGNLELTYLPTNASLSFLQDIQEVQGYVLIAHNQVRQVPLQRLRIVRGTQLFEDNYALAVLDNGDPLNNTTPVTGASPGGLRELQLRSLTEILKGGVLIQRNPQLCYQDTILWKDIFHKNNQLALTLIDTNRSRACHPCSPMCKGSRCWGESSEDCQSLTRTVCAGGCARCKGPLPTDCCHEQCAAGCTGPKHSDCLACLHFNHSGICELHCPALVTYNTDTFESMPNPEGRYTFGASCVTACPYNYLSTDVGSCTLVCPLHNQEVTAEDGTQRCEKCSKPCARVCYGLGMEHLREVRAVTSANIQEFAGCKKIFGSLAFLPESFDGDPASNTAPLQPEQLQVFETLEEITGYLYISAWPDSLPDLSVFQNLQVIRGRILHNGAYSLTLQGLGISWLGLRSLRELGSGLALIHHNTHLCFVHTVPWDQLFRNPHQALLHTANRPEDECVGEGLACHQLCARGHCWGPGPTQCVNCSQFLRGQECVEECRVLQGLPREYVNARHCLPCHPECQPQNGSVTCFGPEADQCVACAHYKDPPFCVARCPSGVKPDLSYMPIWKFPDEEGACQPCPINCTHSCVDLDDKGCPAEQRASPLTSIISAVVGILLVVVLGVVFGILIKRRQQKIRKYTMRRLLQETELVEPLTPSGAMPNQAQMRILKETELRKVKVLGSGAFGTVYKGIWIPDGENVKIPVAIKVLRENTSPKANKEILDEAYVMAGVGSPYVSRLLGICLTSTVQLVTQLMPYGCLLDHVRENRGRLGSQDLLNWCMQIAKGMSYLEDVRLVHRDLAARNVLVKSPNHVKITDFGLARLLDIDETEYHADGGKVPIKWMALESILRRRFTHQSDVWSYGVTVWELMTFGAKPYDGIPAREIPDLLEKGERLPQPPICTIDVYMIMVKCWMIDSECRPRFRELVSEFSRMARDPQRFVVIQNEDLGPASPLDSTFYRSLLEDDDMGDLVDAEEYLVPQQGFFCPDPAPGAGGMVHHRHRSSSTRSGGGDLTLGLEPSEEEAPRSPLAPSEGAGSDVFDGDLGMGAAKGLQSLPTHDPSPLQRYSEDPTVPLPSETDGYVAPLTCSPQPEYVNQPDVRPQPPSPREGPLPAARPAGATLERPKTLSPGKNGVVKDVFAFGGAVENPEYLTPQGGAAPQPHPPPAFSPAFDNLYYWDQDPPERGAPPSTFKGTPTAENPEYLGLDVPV
SMILES,viability [1] [%],Her2 level [2],viability [3],viability [4],viability [5],differential viability (reversal) ([6]; H69AR cells + 2 uM doxorubicin),"viability [6, 9] [%]","viability [6, 10] [%]",inhibition [7],inhibition [8]
Oc1ccccc1C1=Nc2nc3ccccc3n2C(c2ccccc2)C1 (stereo not given),75.5,86.5% (inactive),75.5% (inactive),103% (inactive),65% (inactive),-12.7% (inactive),77.7,65,-7.24% (inactive),-1.15% (inactive)
Cc1ccc(S(=O)(=O)NCCC(=O)OCn2nnc3ccccc3c2=O)cc1,95.5,82.5% (inactive),95.5% (inactive),83.8% (inactive),95.1% (inactive),-13.1% (inactive),108,95.1,-2.37% (inactive),1.27% (inactive)
O=C(NCCCNC(=O)c1ccccn1)c1ccccn1,106,75% (inactive),106% (inactive),79.6% (inactive),91.5% (inactive),-0.68% (inactive),92.1,91.5,-5.89% (inactive),-3.49% (inactive)
COC(=O)C1=C(C)OC(N)=C(C#N)C1c1c(C)nn(-c2ccccc2)c1Cl (stereo not given),89,118% (inactive),89% (inactive),70.7% (inactive),79.7% (inactive),-6.99% (inactive),86.7,79.7,-0.27% (inactive),16.6% (inactive)
O=C(NCCCN1CCN(CCCNC(=O)c2ccc(F)cc2)CC1)c1ccc(F)cc1,92.5,98% (inactive),92.5% (inactive),89.9% (inactive),94.6% (inactive),4.58% (inactive),90,94.6,-4.67% (inactive),0.81% (inactive)
Cc1ccc(-c2nn(C)c(=O)c3ccccc23)cc1S(=O)(=O)NCCN1CCOCC1,87,121% (inactive),87% (inactive),98.6% (inactive),93.3% (inactive),5.54% (inactive),87.8,93.3,6.8% (inactive),-6.35% (inactive)
CC(C)CCNC(=O)NC(=O)CSc1nnc(COc2ccccc2Cl)o1,99,80.5% (inactive),99% (inactive),81% (inactive),93% (inactive),5.9% (inactive),87.1,93,-2.24% (inactive),-5.87% (inactive)
COc1cc(C(=O)OCC(=O)N(C)Cc2ccccc2)cc(OC)c1OC,106,96.5% (inactive),106% (inactive),103% (inactive),94.8% (inactive),-2.6% (inactive),97.4,94.8,-5.34% (inactive),0.79% (inactive)
O=S(=O)(Nc1ccccn1)c1ccc(Oc2ccccc2)cc1,88,87.5% (inactive),88% (inactive),87.8% (inactive),98.8% (inactive),10.5% (inactive),88.3,98.8,-2.57% (inactive),-1.11% (inactive)
O=C(c1ccc2c(c1)OCO2)N1CCCN(C(=O)c2ccc3c(c2)OCO3)CC1,89.5,91% (inactive),89.5% (inactive),110% (inactive),97.9% (inactive),10.7% (inactive),87.2,97.9,-1.95% (inactive),-1.97% (inactive)
O=C(Nc1ccc(N2CCN(Cc3ccccc3Cl)CC2)cc1)c1cccnc1,91,108% (inactive),91% (inactive),117% (inactive),103% (inactive),5.44% (inactive),98,103,2.16% (inactive),0.82% (inactive)
CCOC(=O)c1ccc(NC(=O)CSCc2ccco2)cc1,108,100% (inactive),108% (inactive),81.9% (inactive),87.7% (inactive),8.33% (inactive),79.4,87.7,-5.45% (inactive),-2.62% (inactive)
Cc1nnc2sc(-c3cccc(NC(=O)c4cccnc4)c3)nn12,87.5,104% (inactive),87.5% (inactive),90.2% (inactive),87.8% (inactive),-8.91% (inactive),96.7,87.8,-2.7% (inactive),36.7% (active)
CC(C)(C)C(=O)Cn1c[n+](N)cn1,103,86% (inactive),103% (inactive),86.1% (inactive),96.9% (inactive),4.54% (inactive),92.4,96.9,-4.67% (inactive),0.49% (inactive)
COc1cccc(CNC(=O)C2CCN(c3cnccn3)CC2)c1,87.5,118% (inactive),87.5% (inactive),88.4% (inactive),96.2% (inactive),8.93% (inactive),87.3,96.2,-4.67% (inactive),16.8% (inactive)
O=C(CNC1CCCCCC1)Nc1ccc(S(=O)(=O)NC2CC2)cc1,100,87% (inactive),100% (inactive),64.8% (inactive),93.7% (inactive),5.79% (inactive),87.9,93.7,-4.53% (inactive),-0.48% (inactive)
COC(=O)N1CC(c2ccccc2)CC1=O (stereo not given),96.5,81.5% (inactive),96.5% (inactive),101% (inactive),100% (inactive),15.1% (inactive),85,100,-9.04% (inactive),-6.51% (inactive)
Cc1nc2c(o1)CCc1ccccc1C2O (stereo not given),96,91% (inactive),96% (inactive),93.9% (inactive),94.4% (inactive),-5.3% (inactive),99.7,94.4,-4% (inactive),-2.95% (inactive)
CCS(=O)(=O)c1nc2ccccc2n1CC(=O)N1CCCCC1,88.5,82.5% (inactive),88.5% (inactive),96.7% (inactive),80.4% (inactive),3.6% (inactive),76.8,80.4,-3.42% (inactive),0.79% (inactive)
Cc1ccc(-n2cnnn2)c2cccnc12,95.5,92% (inactive),95.5% (inactive),72.1% (inactive),101% (inactive),7.82% (inactive),93.5,101,-5.53% (inactive),4.83% (inactive)
O=C1CCCN1CCCNc1ncnc2c1[nH]c1ccc(Cl)cc12,89,81% (inactive),89% (inactive),85.3% (inactive),80.9% (inactive),3.12% (inactive),77.8,80.9,-7.6% (inactive),-0.48% (inactive)
COC(=O)[C@@H](NC(=O)NCc1ccccc1Cl)C(C)C,95,123% (inactive),95% (inactive),84.9% (inactive),94.4% (inactive),-1.47% (inactive),95.9,94.4,-1.17% (inactive),-9.5% (inactive)
Cc1ccccc1-c1nc(CN2CCC(C(=O)NCCCN3CCCC3)CC2)c(C)o1,81.5,91.5% (inactive),81.5% (inactive),63% (inactive),98.2% (inactive),8.91% (inactive),89.3,98.2,1.32% (inactive),0.55% (inactive)
O=C(c1ccccc1Br)N1CCN(c2ccccc2)CC1,85,83.5% (inactive),85% (inactive),93.6% (inactive),102% (inactive),12.9% (inactive),88.9,102,-8.22% (inactive),-4.76% (inactive)
c1ccc2c(c1)CNC1(CCCCC1)C2,103,94.5% (inactive),103% (inactive),103% (inactive),102% (inactive),12.9% (inactive),88.6,102,-8.63% (inactive),1.27% (inactive)
CCc1nnc(NC(=O)NCN2C(=O)C3C4C=CC(C4)C3C2=O)s1 (stereo not given),123,85.5% (inactive),123% (inactive),84.4% (inactive),95.5% (inactive),1.7% (inactive),93.8,95.5,-6.44% (inactive),-5.24% (inactive)
Nc1sccc1C(=O)c1ccccc1,85.5,118% (inactive),85.5% (inactive),82.6% (inactive),88.5% (inactive),-2.76% (inactive),91.2,88.5,-1.87% (inactive),-0.16% (inactive)
COc1ccccc1NC(=O)C1=C(C)Nc2nc(CCCO)nn2C1c1cccnc1 (stereo not given),132,94.5% (inactive),132% (inactive),95.7% (inactive),96.2% (inactive),11% (inactive),85.2,96.2,-6.36% (inactive),-3.81% (inactive)
Cc1ccc2[nH]c3c(c2c1)CCc1cn[nH]c1-3,132,68% (inactive),132% (inactive),66.4% (inactive),38.4% (active),-18.3% (inactive),56.7,38.4,-0.8% (inactive),-8.23% (inactive)
